# Assay: Toxicity liver stage against HepG2, at 10uM
# Format: cell-based
# Design: test concentration 10 uM, cell line HepG2-A16-CD81EGFP
# Details: human, HepG2-A16-CD81EGFP cells; read-out: INHIBITION
# How it was run: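 Uninfected HepG2-A16-CD81EGFP cells, 3 × 10^3 per well, 1536-well, plated on prespotted compound at 10 μM final, parasite-free screening media added to match infected plates; puromycin 10 μM positive, DMSO 0.5% negative; run in parallel with 48 h PbLuc assay at 37 °C, 5% CO2; viability by CellTiter-Glo luminescence, normalized to controls.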
row,SMILES,cytotoxicity at 10 µM
1,Cn1ccc(C(=O)NCc2ccc(N3CCCCCC3)nc2)cc1=O,-3.18%
2,Cc1ccc(CNC2(Cc3cc(CC(C)C)on3)COC2)o1,-2.07%
3,c1ccc(-c2nc(CN3CCn4c(nnc4C4CC4)C3)cs2)cc1,-3.92%
4,COCC(=O)N1CCc2c(CNS(C)(=O)=O)n[nH]c2C1,4.32%
5,CSCC(CCO)NC(=O)c1cccc(F)c1Cl (configuration not stated),11.7%
6,CN(Cc1ccc(C(N)=O)cc1)c1ccc(C(F)(F)F)cn1,7.98%
7,CC(C)n1nc2c(cc1=O)CN(CC(=O)N(C)c1nccs1)CC2,-9.94%
8,Cc1nc(-c2cccc(N3CCC(N[C@@H]4CCOC4)CC3)c2)cs1,-8.16%
9,O=C(NCCCn1ccnc1)N1CCCC1c1cccs1 (configuration not stated),-8.31%
10,COc1cc(OC)cc(C(=O)N2CCOCC2c2[nH]ncc2C)c1 (configuration not stated),7.83%
11,CN(C)C(=O)c1nc2c(s1)CCCN2Cc1ccccc1,7.58%
12,CC(C)CCN(C)C(=O)c1cc(CN2CCC(O)CC2)on1,1.06%
13,CCOc1ccnc(N2CCN(C(=O)c3cccnc3O)CC2)n1,-6.51%
14,CSCCNC(=O)c1cc(Br)cn1C(C)C,-1.16%
15,CN(Cc1nc(C2CC2)no1)C(=O)C1COc2ccccc2C1 (configuration not stated),-0.509%
16,O=C(c1ncoc1C1CC1)N1CCCN(CCCc2ccccc2)CC1,-2.78%
17,CN(CCCc1nccn1C)C(=O)C1CCN(C(=O)C2CC2)CC1,-4.49%
18,Clc1ccccc1C1(c2ccnc(-c3ccncc3)n2)CCNCC1,-8.16%
19,Cc1nccn1-c1cc(CNC(=O)c2ccccn2)ccn1,-11.5%
20,O=C(NC1CC1)c1ccnc(N2CCOC(c3ccc(Cl)cc3)C2)c1 (configuration not stated),4.44%
21,Cc1ccc(C2CN(C(=O)NCc3nnc4ccccn34)CCO2)o1 (configuration not stated),5.62%
22,Cc1cnn(CC2CCCCN2Cc2noc(C3CC3)n2)c1 (configuration not stated),-9.32%
23,COc1cc(F)c(NC(=O)N(C)Cc2cc(C)on2)cc1F,-4.25%

row,SMILES,cytotoxicity at 10 µM
1,COc1cc(CNc2ccc(C)c(Cl)c2)ccc1OCC(N)=O,7.1%
2,COc1ccc(CNc2nc(C3CC3)nc3c(C)nn(C)c23)cc1,5.4%
3,CSc1ncn(-c2nc(NC3CC3)nc(N(C)C)n2)n1,-6.75%
4,Cc1cccc(N2CCC3(CCCC(=O)N3)CC2)n1,-3.8%
5,Cc1nnc(N2CCCC2)c(C(N)=O)c1C,7.19%
6,Cc1ccc(C(=O)NCCCNS(C)(=O)=O)cc1-n1cccc1,-10%
7,CCOC(=O)N1CCC(OC)c2ccccc2N(C)C(=O)C1 (configuration not stated),7.58%
8,CCNc1cc2c(nn1)CCN(C(=O)CC1CCCC1)C2,-3.87%
9,Cc1ccc(C(=O)OC(C)Cn2cccn2)c(=O)[nH]1 (configuration not stated),3.35%
10,Cc1nc(CSCCC(=O)NCC(=O)NC(C)C)cs1,-2.03%
11,Cc1noc(C)c1CN1CCO[C@H]2CN(C(=O)N3CCCC3)C[C@H]21,8.01%
12,CNC(=O)[C@H]1C[C@H]2CN(C(=O)NC(C)C)C[C@@H]1O2,-99.8%
13,CC[C@H](N)C(=O)Nc1nn(CC(F)(F)F)c2cc(OC(C)C)ccc12,-2.8%
14,Cc1cncc(C2CCCN(CC3CCC3)C2)n1 (configuration not stated),-7.41%
15,O=C(CN1CCN(CC(O)C2CC2)CC1)NCc1ccccc1 (configuration not stated),6.03%
16,c1csc(-c2noc(CN3CCc4c(ncn4C4CC4)C3)n2)c1,5.93%
17,CCOc1nnc(CN(CC)CC(=O)NC(C)(C)C)s1,-13.7%
18,O=C(NCc1ccccc1)N1CCc2ncnc(NC3CC3)c2CC1,-100%
19,COCC(C)N(C)C(=O)c1ccc2nncn2c1 (configuration not stated),-1.37%
20,O=C(NCc1cccc(F)c1)NCC(O)c1cccc(F)c1 (configuration not stated),-7.58%
21,CN(Cc1ccsc1)C(=O)CN1CCOC(Cn2cncn2)C1 (configuration not stated),-1.14%
22,COCCCNC(=O)Nc1ccc(OCc2noc(C3CC3)n2)cc1,7.04%
23,Cc1ccc(CN2CC(C(=O)NC(C)C)C3(CCOCC3)C2)s1 (configuration not stated),1.12%

row,SMILES,cytotoxicity at 10 µM
1,CC(Oc1cccc(F)c1)C(=O)N(CC(N)=O)C1CCCC1 (configuration not stated),-1.21%
2,Cc1nn(C)c(C)c1C1CCCN1C(=O)c1ccc(NC2CC2)nc1 (configuration not stated),-2.85%
3,Fc1cccc(N2CCCC3(CN(Cc4cccnc4)CCO3)C2)c1 (configuration not stated),-78.2%
4,Cc1ncc(C(=O)N2CCOC(C(=O)N3CCCCCC3)C2)c(C)n1 (configuration not stated),3.67%
5,COCCN1C[C@H]2CCC[C@@H](CNc3ncccn3)[C@H]2C1,-112%
6,O=C(NCC1CC1)[C@H]1C[C@@H]2CCN(Cc3ccc4c(c3)OCO4)C[C@@H]2O1,-0.208%
7,Cc1nc(-c2ccccc2)n(CC(=O)NC(C)(C)C)n1,-16%
8,CCc1sc(-c2nnc(CNC(C)Cn3cccn3)o2)cc1C (configuration not stated),0.749%
9,O=C(O)C1(Oc2ccc3ccccc3c2)CCN(c2ncccn2)CC1,1.46%
10,COc1ccc(OCCN2CCC(N3CCNC3=O)CC2)cc1,29.5%
11,Cc1ccc(-c2cc(C(=O)N3CCCC3c3cccnc3)[nH]n2)o1 (configuration not stated),-1.41%
12,N#Cc1ccc(OCCCN2CCOC(Cn3cncn3)C2)cc1 (configuration not stated),-0.0581%
13,CC(C)N1CCC(NC(=O)NCCC(=O)NCc2ccccc2)C1 (configuration not stated),-0.986%
14,COCCn1ccnc1C1CCN(Cc2ccccc2C#N)CC1,-10.2%
15,O=C(CN1CCc2onc(-c3ccccc3F)c2C1)NC1CC1,14.6%
16,CC(C)NC(=O)N[C@H]1C[C@@H](c2nc(-c3ccc(F)cc3)no2)N(C)C1,-7.97%
17,C[C@H](NS(C)(=O)=O)C(=O)NCc1cc(-c2ccco2)n(CC(F)(F)F)n1,-13%
18,COC(=O)N1CC(C)=C(C)CN1C(=O)Nc1ccc(Cl)c(Cl)c1,-1.53%
19,CC1CCN(C)c2ccccc2N1C(=O)c1ccnc(-n2cncn2)c1 (configuration not stated),2.37%
20,CC(C)(C)n1cc(C(=O)NCCN2CCOCC2)c2cccnc21,2.14%
21,CCN(Cc1ccc2c(c1)OCO2)C(=O)NCc1nc(C)cs1,7.47%
22,CCC1CN(C(=O)c2cnc(-c3ccccc3)s2)CCO1 (configuration not stated),-2.63%
23,CCOCc1ncn2c1CN(S(=O)(=O)c1cccs1)CCC2,9.52%

row,SMILES,cytotoxicity at 10 µM
1,CCc1ccc(C2CCCN2C(=O)NCC(=O)NCC(C)C)o1 (configuration not stated),17.7%
2,CCc1ccc(C(=O)NC2CCCN(c3ccn(C)n3)C2=O)o1 (configuration not stated),-2.43%
3,CC(OCC1CC1)C(=O)N1CCCN(Cc2nccn2C(C)C)CC1 (configuration not stated),-11.9%
4,COCCN1CCOCC12CCN(C(=O)c1c[nH]c3ccccc13)CC2,-69.8%
5,CCN1CCCC1CNC(=O)CCSc1ccc2c(c1)OCCO2 (configuration not stated),-1.58%
6,Cc1ncsc1CCC(=O)NCc1csc(N2CCCC2)n1,-2.56%
7,COc1ccc2cc(NC(=O)CCNc3nc(C)cc(C)n3)cnc2c1,-48.9%
8,Cc1nn(CCCNC(=O)C2CCN(S(C)(=O)=O)CC2)cc1Cl,-1.94%
9,Cc1ccccc1C(=O)N1C[C@@H]2COC[C@]2(COCc2cccnc2)C1,4.44%
10,O=C(NC1(c2nnn(Cc3ccncc3)n2)CCCC1)c1ccccc1,21%
11,O=C(CN1C(=O)CC2(CCCC2)C1=O)NCCc1nccs1,0.566%
12,CN(C)C(=O)CN1CCCC1c1nccnc1Nc1ccccn1 (configuration not stated),-15%
13,O=C(NCCCO)c1nnsc1-c1ccc(Cl)cc1,4.62%
14,Cc1c(CCC(=O)N2CCOC(c3cnccn3)C2)cnn1C (configuration not stated),-1.87%
15,C=C(Br)CN(C)C1CCN(CCc2ccccn2)CC1,0.953%
16,CC(=O)Nc1nc(CN2CCCC2Cn2cncn2)cs1 (configuration not stated),0.222%
17,COc1ccc(OCC(O)CN2CCN(c3nccs3)CC2)cc1 (configuration not stated),-3.82%
18,Cc1noc2nc(C3CC3)c(Cl)c(C(=O)O)c12,-1.25%
19,CN(C)CC(=O)N1CCC2(CC1)COC(COc1ccccn1)C2 (configuration not stated),-3.14%
20,CCCn1nc(C)c(CNC(=O)C2COc3ccc(OC)cc3C2)c1C (configuration not stated),-7.79%
21,Cc1ncsc1C(=O)NCCNc1cnccn1,0.00742%
22,O=C1NCCCCC1SCc1coc(-c2cccc(F)c2)n1 (configuration not stated),7%
23,Cc1oncc1C(=O)N1CC2CC1(C(=O)N(C)C)C2,-0.95%

row,SMILES,cytotoxicity at 10 µM
1,OCCOCCN1CCCC1c1cccc(Cl)c1 (configuration not stated),-1.78%
2,Cc1ccc(CC(=O)NCC(O)c2cc(Cl)cc(Cl)c2)cn1 (configuration not stated),-3.69%
3,Cc1cncc(C2CCCN(Cc3cccn3C)C2)n1 (configuration not stated),8.25%
4,Cn1cc(C[C@H]2[C@H](N3CCOCC3)CCN2C(=O)c2ccc[nH]2)cn1,-75%
5,CN(Cc1cc2n(n1)CCNC2)Cc1n[nH]c2c1CCC2,5.04%
6,CS(=O)(=O)NCC1CCCCN1C(=O)c1ccsc1 (configuration not stated),0.555%
7,COc1nn(C)cc1C(=O)NCC(=O)NCc1ccccn1,-3.56%
8,Cc1ccc(NCc2cccc3cn[nH]c23)cc1OC1CCOC1 (configuration not stated),1.44%
9,CS(=O)(=O)c1cc(NC(=O)COc2ccccc2F)cc(C(=O)O)c1,-9.24%
10,CN(Cc1cccnc1)CC1CC12CCN(c1nncs1)CC2 (configuration not stated),9.28%
11,CCn1cc(S(=O)(=O)N2CCCC3(CC=CNC3=O)C2)cn1 (configuration not stated),-2.92%
12,Cc1cc(C)n(-c2ccccc2NC(=O)NCCCN(C)S(C)(=O)=O)n1,-4.01%
13,CC(C)NC(=O)Nc1ccc2c(c1)ncn2CC(=O)NCCN(C)C,-8.15%
14,CC(=O)N1CCCC2(CCN(C(=O)c3nn(C)c4ccccc34)CC2)C1,2.26%
15,COc1ccc(C(=O)N2CCC(Oc3ccccc3)(C(=O)O)CC2)o1,11.6%
16,CCc1n[nH]c(C2CN(C(=O)CCc3cscn3)CCO2)n1 (configuration not stated),-8.42%
17,Oc1cc(-c2ccsc2)nc(C2CCN(Cc3ccncc3)CC2)n1,-7.7%
18,Cc1cc(CC(C)NC(=O)c2n[nH]c3c2CCC3)n[nH]1 (configuration not stated),-144%
19,COc1ccc(C(N)=O)cc1NCc1nc(-c2cccs2)oc1C,1.83%
20,CS(=O)(=O)N[C@@H]1COC[C@@H]2CN(Cc3ccoc3)C[C@@H]21,-4.85%

# Reference: ChEMBL document CHEMBL4513216, “Probing the Open Global Health Chemical Diversity Library for Multistage-Active Starting Points for Next-Generation Antimalarials” (ACS Infect Dis, 2020)
